# Screening data deposited in PubChem BioAssay by several laboratories.
# MC4R barr agon: agonists of human melanocortin 4 receptor (MC4R) beta-arrestin; U2OS MC4R beta-arrestin complementation, luminescence; percent of melanotan II response, DMSO zero; activation, % at 8.9 µM; actives 0.98% (n = 360,000); AID 540308;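 active means activation above a per-plate cutoff, the mean activation of sample wells on that plate plus 3 SD, cut at about 8% in these data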
# PG9 binder: PG9 antibody binding by small molecule | actives 0.43% (n = 360,000) | AID 624416 | inhibition, % at 6.7 µM | TR-FRET gp120-PG9 antibody binding; in the data active means inhibition above about 8.5%
# MC4R antag cAMP: human MC4R antagonism in cAMP assay | MC4R-expressing cells, MTII-stimulated cAMP, LANCE TR-FRET | actives 0.48% (n = 360,000) | AID 540295 | inhibition, % at 6.5 µM;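 active means inhibition above its plate's cutoff, the mean of tested wells on that plate plus 3 SD, cut at about 29% in these data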
#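 Assay system: human MC4R-expressing U2OS cells; reagent: Melanotan II stimulation of cells; dosing: 6.5 µM single dose; timing: compound 30 min, challenge 1 h, detection 1 h; signal: TR-FRET cAMP assay; replicates: one well per compound, no replicates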
# NTR1 agonist: NTR1 (human) agonism. activation, % at 20 µM. NTR1-U2OS beta-arrestin-GFP spot imaging, agonist mode. P30989. AID 493036. actives 0.17% (n = 330,000);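 active means activation at or above 40% of the spot to cytoplasm intensity ratio, with at least 20 cells analyzed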
# NR1D1 modulator: Rev-erb alpha (human) modulation; P20393; Rev-erbα–FITC-DNA binding, fluorescence polarization, 90 min; activity, % at 10 µM; actives 0.79% (n = 370,000); AID 1259318;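 active means activity above about 14%, limit read from the data; passing the limit was not always enough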
# Target sequence (P20393 whole entry, looked up): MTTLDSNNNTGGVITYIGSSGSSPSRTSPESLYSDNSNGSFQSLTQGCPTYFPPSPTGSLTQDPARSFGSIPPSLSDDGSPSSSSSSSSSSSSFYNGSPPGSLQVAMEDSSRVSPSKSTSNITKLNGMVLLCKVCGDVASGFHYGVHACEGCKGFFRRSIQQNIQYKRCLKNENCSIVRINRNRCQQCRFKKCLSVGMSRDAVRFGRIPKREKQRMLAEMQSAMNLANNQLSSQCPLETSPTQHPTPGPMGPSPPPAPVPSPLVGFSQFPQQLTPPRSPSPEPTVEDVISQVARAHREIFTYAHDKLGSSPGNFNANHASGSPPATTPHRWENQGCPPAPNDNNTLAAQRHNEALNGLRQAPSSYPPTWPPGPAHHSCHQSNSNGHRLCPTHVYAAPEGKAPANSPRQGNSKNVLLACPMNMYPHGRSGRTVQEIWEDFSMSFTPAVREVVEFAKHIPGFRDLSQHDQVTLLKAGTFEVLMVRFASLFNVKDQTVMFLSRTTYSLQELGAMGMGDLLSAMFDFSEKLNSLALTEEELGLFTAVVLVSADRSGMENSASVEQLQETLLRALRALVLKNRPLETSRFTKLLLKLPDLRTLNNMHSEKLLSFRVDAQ
# NTR1 ag confirm: confirmation of agonists of human NTR1; shares compounds with NTR1 agonist; NTR1-U2OS beta-arrestin-GFP translocation imaging; activation, % at 20 µM; actives 38% (n = 480); AID 504550;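 active means mean activation at 20 µM of at least 40%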
# Numbers stand for hits; 0 = inactive; - = no result shown. This is a sample that favours compounds with a hit; in the whole collection about 2.5% have one here.
SMILES,MC4R barr agon,PG9 binder,MC4R antag cAMP,NTR1 agonist,NR1D1 modulator,others
CCC(C)(O)C(=O)OC1C(=O)OC2CC3C(C)=CC(O)C(O)C3(C)C3C4(O)OCC23C1C(C)C4O (stereo not drawn),0,0,0,-,0,
NC(N)=N/N=C/c1ccc(N(c2ccccc2)c2ccccc2)cc1,0,0,0,64,0,NTR1 ag confirm=0
C/C(=C\c1ccc(N(C)C)cc1)[N+](=O)[O-],0,0,0,53,0,NTR1 ag confirm=73
O=C1NC(=O)C(=Cc2cn(CCOc3ccc4c(c3)OCO4)c3ccccc23)C(=O)N1,0,-,0,54,-,NTR1 ag confirm=63
CC(=O)O[C@H]1[C@H]2O[C@]23[C@@H]2CC[C@]4(O)C[C@@H](O)CC[C@]4(C)C2CC[C@]3(C)[C@H]1c1ccc(=O)oc1 (stereo partly drawn),24,-,0,0,-,
CC12CCC(O)CC1CCC1C2CCC2(C)C(C3=CC(=O)OC3)CCC12O (stereo not drawn),28,0,0,-,0,
FC(F)OC(F)(F)C(F)Cl (stereo not drawn),-,-,-,-,0,
CC(=O)OC1CC(OC2C(O)CC(OC3C(O)CC(OC4CCC5(C)C(CCC6C5CC(O)C5(C)C(C7=CC(=O)OC7)CCC65O)C4)OC3C)OC2C)OC(C)C1OC1OC(CO)C(O)C(O)C1O (stereo not drawn),24,0,0,-,0,
COC(=O)c1ccc(NC(=O)CSc2nc3ccc(N4C(=O)C5C6C=CC(C6)C5C4=O)cc3s2)cc1 (stereo not drawn),0,0,0,63,0,NTR1 ag confirm=56
Cc1ccc(-c2cc(-c3ccc(C)cc3)[n+](-c3ccc(C(=O)O)cc3)c(-c3ccc(C)cc3)c2)cc1,0,0,0,0,0,
CC(C)(C)n1cccc1/C=C1\C(=O)NC(=O)N(c2ccccc2)C1=O,0,0,0,0,0,
C[C@@H]1O[C@@H](O[C@H]2C[C@@H](O)[C@]3(CO)[C@@H]4C(CC[C@]3(O)C2)[C@@]2(O)CC[C@H](C3COC(=O)C3)[C@@]2(C)C[C@H]4O)[C@H](O)[C@H](O)[C@H]1O (stereo partly drawn),28,0,0,0,0,
Cc1cccc(N2C(=O)NC(=O)/C(=C\c3cccn3-c3ccc(Cl)cc3)C2=O)c1,0,0,0,48,0,NTR1 ag confirm=82
C[C@@H]1O[C@@H](O[C@H]2C[C@@H](O)[C@]3(CO)C4C(CC[C@]3(O)C2)[C@@]2(O)CC[C@H](C3=CC(=O)OC3)[C@@]2(C)C[C@H]4O)[C@H](O)[C@H](O)[C@H]1O (stereo partly drawn),-,-,-,-,0,
O=c1[nH]c(O)c(/C=C2/C=CC(c3cc(Cl)ccc3Cl)=N2)c(=O)[nH]1,0,0,0,46,0,
CC(=O)[C@H]1CCC2C3CC[C@H]4C[C@H](O)CC[C@]4(C)C3C(=O)C[C@@]21C (stereo partly drawn),-,-,-,-,0,
CCCOC(=O)c1ccc(-[n+]2c(-c3ccccc3)cc(-c3ccccc3)cc2-c2ccccc2)cc1,0,0,0,40,0,
Cc1cc(C)cc(N2C(=O)NC(=O)/C(=C/c3cccn3-c3ccc(Cl)cc3)C2=O)c1,0,0,0,44,0,NTR1 ag confirm=61
COC(=O)C1=C[C@H]([C@@H](C)[C@H](OC)c2ccccc2Br)[C@@H]2[C@H]1c1ccccc1N2C,-,-,-,-,0,
CCCCN1CCN(C(=O)COc2cc(=O)n(C)c3ccccc23)CC1,-,-,-,-,0,
C[C@]12CC[C@H](O)C[C@H]1CC[C@@H]1[C@@H]2C[C@@H](O)[C@]2(C)[C@@H](C3=CC(=O)OC3)CC[C@]12O,24,0,0,0,0,
COc1ccc(/C=N\N=C(N)N)cc1,0,0,0,0,0,
O=C1NC(=O)C(=Cc2ccc(-c3ccc(S(=O)(=O)N4CCOCC4)cc3)o2)C(=O)N1,0,0,36,0,0,
C=CCn1cc(C=C2C(=O)NC(=O)NC2=O)c2ccccc21,0,0,0,0,0,
Cc1ccc(C[n+]2c(-c3ccc(C)cc3)cc(-c3ccc(C)cc3)cc2-c2ccc(C)cc2)cc1,56,-,0,0,-,
SMILES,MC4R barr agon,PG9 binder,MC4R antag cAMP,NTR1 agonist,NR1D1 modulator,others
O=C1NC(=O)N(c2ccc3c(c2)OCO3)C(=O)/C1=C/c1ccc(N2CCCC2)o1,0,0,0,0,0,
COc1cccc([C@]2(O)CCCC[C@H]2CN(C)C)c1,-,-,-,-,0,
C[C@]12CC[C@H](O)C[C@H]1CC[C@@H]1[C@@H]2CC[C@]2(C)[C@@H](C3=CC(=O)OC3)CC[C@]12O,34,0,0,0,0,
COc1ccc([C@@H]2C[C@H]3[C@@H](CN2)CON3C)cc1,-,-,-,-,0,
CC1=Nc2ccccc2/C1=C/c1c(O)[nH]c(=O)[nH]c1=O,0,0,0,0,0,
CC1=CC2OC3CC4OC(=O)C=CC=CC(=O)OCCC(C)C(O)C(=O)OCC2(CC1)C4(C)C31CO1 (stereo not drawn),8.9,0,37,-,0,
CC1CCOC(=O)C=CC=CC(=O)OC2CC3OC4C5OC5(C)C(O)CC4(COC(=O)C1O)C2(C)C31CO1 (stereo not drawn),0,0,0,-,0,
CCN1C(=O)C(=Cc2ccc(N3CCOCC3)o2)C(=O)N(CC)C1=S,0,0,0,0,0,
CC12CCC(O)CC1CCC1C2CCC2(C)C(C3=CC(=O)OC3)C(O)CC12O (stereo not drawn),13,0,0,-,0,
CC12CC[C@H]3[C@@H](CCC4(O)C[C@H](O)CCC34/C=N/NC(=O)Cc3ccccc3)C1(O)CCC2C1=CC(=O)OC1 (stereo partly drawn),0,0,0,0,0,
CC(C)=CC1C(C(=O)OC(C#N)c2cccc(Oc3ccccc3)c2)C1(C)C (stereo not drawn),-,-,-,-,0,
C[C@]12CC[C@H]3C(CCC4(O)CC(O)CC[C@]34C=O)C1=CC[C@H]2c1ccc(=O)oc1 (stereo partly drawn),21,0,0,0,0,
CCC(C)[C@H]1O[C@]2(C=C[C@@H]1C)C[C@@H]1C[C@@H](C/C=C(\C)[C@@H](O[C@@H]3C[C@H](OC)[C@H](O[C@H]4C[C@H](OC)[C@@H](O)[C@H](C)O4)[C@H](C)O3)[C@@H](C)/C=C/C=C3\CO[C@@H]4[C@H](O)C(C)=C[C@@H](C(=O)O1)[C@]34O)O2 (stereo partly drawn),-,-,-,-,0,
CN1C2C[C@H](OC(=O)[C@H](CO)c3ccccc3)CC1[C@@H](O)C2 (stereo partly drawn),-,-,-,-,0,
COC1C(O)C(C)OC(OC2CCC3(C)C(CCC4C3C(O)CC3(C)C(C5=CC(=O)OC5)CCC43O)C2)C1O (stereo not drawn),18,0,0,-,0,
CC1Oc2cc3c(-c4c(O)cc(O)c5c(O)c6c(cc45)OC(C)C(C)C6=O)c(O)cc(O)c3c(O)c2C(=O)C1C (stereo not drawn),9.7,-,0,0,-,
